Test results published in ChEMBL document CHEMBL1148421, “Novel 3,5-diaryl pyrazolines and pyrazole as low-density lipoprotein (LDL) oxidation inhibitor” (Bioorg Med Chem Lett, 2004).

What was measured:
Type in all cases: functional
[1] = In vitro ability to protect human LDL against Cu2+-induced peroxidation. (concentration inhibiting 50% of the Cu2+ induced lipid peroxidation)
How it was run: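 Human LDL (120 µg/mL) oxidized with 10 µM CuSO4 as initiator for 4 h in the presence of compound. Lipid peroxidation read out as TBARS. IC50 is the concentration inhibiting TBARS formation by 50%.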

[2] = organism: Homo sapiens; assay: Antioxidant effect on the Cu2+-mediated oxidation andapoB-100 fragmentation in LDL after incubation with 20 uM of compound
How it was run: (§1)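 LDL (240 µg/mL in PBS) incubated 12 h at 37 °C with 5 µM CuSO4, with or without compound. About 2.0 µg LDL protein run on 4% SDS-PAGE and stained with Coomassie Brilliant Blue R250. ApoB-100 band quantified by densitometry as peak area (absorbance units per mm). Also reported as percent remaining apoB-100 relative to intact apoB-100 of native LDL incubated without CuSO4.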

[3] = organism: Homo sapiens; assay: Antioxidant effect on the Cu2+-mediated oxidation andapoB-100 fragmentation in LDL after incubation with 10 uM of compound; how it was run: as §1
[4] = organism: Homo sapiens; assay: Antioxidant effect on the Cu2+-mediated oxidation andapoB-100 fragmentation in LDL after incubation with 5 uM of compound; how it was run: as §1
[5] = organism: Homo sapiens; assay: Antioxidant effect on the Cu2+-mediated oxidation and apoB-100 fragmentation in LDL after incubation with 10 uM of compound; how it was run: as §1
[6] = organism: Homo sapiens; assay: Antioxidant effect on the Cu2+-mediated oxidation and apoB-100 fragmentation in LDL after incubation with 5 uM of compound; how it was run: as §1
[7] = organism: Homo sapiens; assay: Antioxidant effect on the Cu2+-mediated oxidation and apoB-100 fragmentation in LDL after incubation with 20 uM of compound; how it was run: as §1

Row | Compound | IC50 [1] | other results
1 | CC(C)(C)c1cc(C2=NNC(c3ccc(O)cc3)C2)cc(C(C)(C)C)c1O (stereo not drawn) | 200 nM | –
2 | CC(C)(C)c1cc(-c2cc(-c3cc(C(C)(C)C)c(O)c(C(C)(C)C)c3)[nH]n2)cc(C(C)(C)C)c1O | 700 nM | –
3 | COc1cc(C2CC(c3cc(C(C)(C)C)c(O)c(C(C)(C)C)c3)=NN2)ccc1O (stereo not drawn) | 200 nM | –
4 | CC(C)(C)c1cc(C2=NNC(c3ccc(O)c(O)c3)C2)cc(C(C)(C)C)c1O (stereo not drawn) | 300 nM | –
5 | Cc1cc(C2CC(c3cc(C(C)(C)C)c(O)c(C(C)(C)C)c3)=NN2)cc(C)c1O (stereo not drawn) | 200 nM | –
6 | CC(C)(C)c1cc(C2=NNC(c3cc(F)c(O)c(F)c3)C2)cc(C(C)(C)C)c1O (stereo not drawn) | 200 nM | –
7 | Cc1cc(C2CC(c3cc(C(C)(C)C)c(O)c(C(C)(C)C)c3)=NN2)c(C)c(C)c1O (stereo not drawn) | 600 nM | –
8 | CC(C)c1cc(C2CC(c3cc(C(C)(C)C)c(O)c(C(C)(C)C)c3)=NN2)cc(C(C)C)c1O (stereo not drawn) | 700 nM | –
9 | CC(C)(C)c1cc(C2=NNC(c3cc(C(C)(C)C)c(O)c(C(C)(C)C)c3)C2)cc(C(C)(C)C)c1O (stereo not drawn) | 100 nM | Area [2]: 9.97 AU mm-1; Area [3]: 9.26 AU mm-1; Area [4]: 5.63 AU mm-1
10 | CC(C)(C)c1cc(C2=NNC(c3ccc(O)c([N+](=O)[O-])c3)C2)cc(C(C)(C)C)c1O (stereo not drawn) | 300 nM | –
11 | CC(C)(C)c1cc(C2=NNC(c3cc(-c4ccccc4)c(O)c(-c4ccccc4)c3)C2)cc(C(C)(C)C)c1O (stereo not drawn) | 600 nM | –
12 | CC(C)(Sc1cc(C(C)(C)C)c(O)c(C(C)(C)C)c1)Sc1cc(C(C)(C)C)c(O)c(C(C)(C)C)c1 [PROBUCOL] | 600 nM | Area [5]: 4.73 AU mm-1; Area [6]: 0 AU mm-1; Area [7]: 9.22 AU mm-1
